The results in this text go back to ChEMBL document CHEMBL3259712, “New 5-unsubstituted dihydropyridines with improved CaV1.3 selectivity as potential neuroprotective agents against ischemic injury” (J Med Chem, 2014).

For series [1], the system named is SH-SY5Y. The series can be described thus: Neuroprotective activity against K+ induced Ca2+ overload in human SH-SY5Y cells assessed as survival at 5 uM after 24 hrs by MTT assay (reference value: 52.1 +/- 3.5%). Format: functional. To be noted: read-out: Survival. For orientation: Tetrazolium dyes change colour on reduction, which living cells bring about.
Series [2] relates to SH-SY5Y. In words: Neuroprotective activity against rotenone-oligomycin A-induced oxidative stress in human SH-SY5Y cells assessed as protection at 5 uM co-incubated rot/oligo for 24 hrs by MTT assay relative to control. Format: functional. The method in brief:
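SH-SY5Y cells in 1% FBS medium co-incubated 24 h with compound and rotenone/oligomycin A (30/10 μM). Melatonin 0.3 μM was the positive control, and compounds were used at 5 μM. Viability by MTT reduction at 540 nm. % protection computed against basal as 100% and normalized to rot/olig toxicity; five to seven cultures in triplicate.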

The target of series [3] is Voltage-dependent L-type calcium channel subunit alpha-1D (Homo sapiens, UniProt Q01668). In words: Inhibition of human Cav1.3 channel in human SH-SY5Y cells assessed as 70 mM K+ induced calcium elevation compound treated 15 mins before stimulus by Fluo-4/AM assay. Format: cell-based. The method in brief: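 SH-SY5Y cells grown 2 days, loaded with 10 μM Fluo-4/AM for 1 h at 37 °C in serum-free medium, washed with Krebs-HEPES and held 15 min at room temperature. Compound applied 15 min before 70 mM KCl.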

Series [4] concerns SH-SY5Y. In words: Neuroprotective activity against K+ induced Ca2+ overload in human SH-SY5Y cells assessed as protection at 5 uM after 24 hrs by MTT assay relative to control. Format: functional. The method in brief:
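SH-SY5Y cells, 1 × 10⁵/well, 1% FBS medium, up to 13 passages. Compound diluted from 10⁻² M DMSO stock to 5 μM and co-incubated 24 h with 70 mM K⁺ (hypertonic); DMSO-only controls. MTT at 5 mg/mL for 2 h at 37 °C, read at 540 nm. % protection computed against basal as 100% survival and normalized to K⁺ toxicity; at least five cultures in triplicate.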

For series [5], the system named is SH-SY5Y. In words: Neuroprotective activity against rotenone-oligomycin A-induced oxidative stress in human SH-SY5Y cells assessed as survival at 5 uM co-incubated rot/oligo for 24 hrs by MTT assay (Rvb =65.6 +/- 1.3%). To be noted: read-out: Survival. Format: functional.
Series [6] concerns the target Voltage-dependent L-type calcium channel subunit alpha-1C (Rattus norvegicus, UniProt P22002). In words: Inhibition of rat Cav1.2 channel in rat mesenteric artery assessed as relaxation of 70 mM K+ induced contraction. As to conditions: rat. Format: tissue-based. The method in brief: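 Third-order mesenteric artery segments (2 mm) from 6-month-old Wistar Kyoto rats on a wire myograph, isometric tension, Krebs−Henseleit at 37 °C, pH 7.4. Segments equilibrated, stretched to optimal diameter, tested with 120 mM KCl, endothelium checked with 10 μM acetylcholine.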

Series [7] deals with SH-SY5Y. The series can be described thus: Neuroprotective activity against rotenone-oligomycin A-induced oxidative stress in human SH-SY5Y cells assessed as survival incubated with rot/oligo for 8 hrs followed by treated with compound at 5 uM for 16 hrs by MTT assay (Rvb =70.6 +/- 1.8%). As to conditions: read-out: Survival. Format: functional. The method in brief:
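SH-SY5Y cells cultured 24 h, then exposed to rotenone/oligomycin A (30/10 μM) for 8 h at 37 °C. Stressor removed; compound in 1% FBS medium added for 16 h. DMSO-only control. MTT reduction (5 mg/mL, 2 h, 37 °C; OD 540 nm). Survival relative to untreated basal; mean ± SEM of five to seven cultures in triplicate.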

The subject of series [8] is SH-SY5Y. The series can be described thus: Neuroprotective activity against rotenone-oligomycin A-induced oxidative stress in human SH-SY5Y cells assessed as protection incubated with rot/oligo for 8 hrs followed by treated with compound at 5 uM for 16 hrs by MTT assay relative to control. Format: functional. The method in brief: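 SH-SY5Y cells cultured 24 h, then exposed to rotenone/oligomycin A (30/10 μM) for 8 h at 37 °C. Stressor was removed and cells incubated 16 h with compound in 1% FBS medium. Melatonin 0.3 μM was the positive control, and compounds were used at 5 μM. Viability by MTT; % protection against basal as 100%, normalized to rot/olig toxicity; five to seven cultures in triplicate.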

pIC50: −log10 of the molar value.

Chain of Voltage-dependent L-type calcium channel subunit alpha-1D (Q01668 whole entry): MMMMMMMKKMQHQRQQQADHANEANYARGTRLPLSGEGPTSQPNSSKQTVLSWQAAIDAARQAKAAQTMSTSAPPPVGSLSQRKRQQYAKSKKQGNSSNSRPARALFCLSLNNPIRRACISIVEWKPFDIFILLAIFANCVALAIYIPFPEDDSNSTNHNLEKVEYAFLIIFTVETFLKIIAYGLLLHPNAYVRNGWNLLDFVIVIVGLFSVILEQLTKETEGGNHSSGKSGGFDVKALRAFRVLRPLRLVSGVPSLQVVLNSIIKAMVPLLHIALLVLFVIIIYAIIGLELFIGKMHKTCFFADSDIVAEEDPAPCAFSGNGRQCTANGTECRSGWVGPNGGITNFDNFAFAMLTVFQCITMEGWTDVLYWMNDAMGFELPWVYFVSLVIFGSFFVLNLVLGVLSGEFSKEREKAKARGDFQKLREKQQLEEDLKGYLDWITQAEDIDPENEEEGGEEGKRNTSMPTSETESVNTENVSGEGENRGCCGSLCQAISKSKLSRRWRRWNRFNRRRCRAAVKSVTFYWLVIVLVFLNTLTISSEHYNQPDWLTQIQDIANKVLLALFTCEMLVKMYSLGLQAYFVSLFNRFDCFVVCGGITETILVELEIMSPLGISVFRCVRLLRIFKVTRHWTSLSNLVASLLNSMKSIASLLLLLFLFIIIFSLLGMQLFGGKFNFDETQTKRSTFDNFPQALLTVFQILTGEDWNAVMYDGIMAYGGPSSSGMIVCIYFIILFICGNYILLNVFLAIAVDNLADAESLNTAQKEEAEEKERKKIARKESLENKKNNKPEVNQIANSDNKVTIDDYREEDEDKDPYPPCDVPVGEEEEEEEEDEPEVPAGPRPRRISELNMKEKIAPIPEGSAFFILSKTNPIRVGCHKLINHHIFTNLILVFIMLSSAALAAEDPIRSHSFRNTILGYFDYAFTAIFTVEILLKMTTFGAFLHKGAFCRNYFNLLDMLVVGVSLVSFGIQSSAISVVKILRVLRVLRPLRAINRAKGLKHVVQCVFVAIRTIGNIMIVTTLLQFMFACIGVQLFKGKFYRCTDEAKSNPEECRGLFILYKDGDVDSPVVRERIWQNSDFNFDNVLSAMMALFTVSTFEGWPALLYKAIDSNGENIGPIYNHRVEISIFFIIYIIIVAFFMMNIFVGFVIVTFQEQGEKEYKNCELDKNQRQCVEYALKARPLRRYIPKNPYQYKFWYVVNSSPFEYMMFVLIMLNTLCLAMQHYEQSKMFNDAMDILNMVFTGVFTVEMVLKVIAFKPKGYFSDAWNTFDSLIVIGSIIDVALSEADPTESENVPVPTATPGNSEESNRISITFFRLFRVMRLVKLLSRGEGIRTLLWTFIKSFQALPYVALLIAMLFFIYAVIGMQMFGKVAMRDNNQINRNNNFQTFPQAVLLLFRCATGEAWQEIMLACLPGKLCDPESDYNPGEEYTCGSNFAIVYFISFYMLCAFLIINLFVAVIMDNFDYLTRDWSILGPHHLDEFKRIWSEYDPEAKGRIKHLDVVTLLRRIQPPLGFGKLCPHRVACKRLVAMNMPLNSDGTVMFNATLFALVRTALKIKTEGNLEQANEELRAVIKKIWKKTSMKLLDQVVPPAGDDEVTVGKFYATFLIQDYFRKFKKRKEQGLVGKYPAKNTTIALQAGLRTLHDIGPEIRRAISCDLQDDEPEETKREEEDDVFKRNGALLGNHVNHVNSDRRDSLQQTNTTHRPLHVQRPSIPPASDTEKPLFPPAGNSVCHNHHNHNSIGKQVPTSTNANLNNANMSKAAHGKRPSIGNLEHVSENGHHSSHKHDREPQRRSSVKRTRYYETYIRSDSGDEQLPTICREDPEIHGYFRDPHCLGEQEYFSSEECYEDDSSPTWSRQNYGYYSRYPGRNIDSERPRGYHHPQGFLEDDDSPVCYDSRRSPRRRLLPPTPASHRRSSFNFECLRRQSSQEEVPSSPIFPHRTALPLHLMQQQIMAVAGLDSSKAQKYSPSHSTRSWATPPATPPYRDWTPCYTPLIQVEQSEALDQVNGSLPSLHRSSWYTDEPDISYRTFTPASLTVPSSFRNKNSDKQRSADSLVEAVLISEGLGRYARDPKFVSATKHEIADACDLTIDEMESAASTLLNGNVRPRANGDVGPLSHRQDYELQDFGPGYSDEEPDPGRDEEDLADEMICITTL
Chain of Voltage-dependent L-type calcium channel subunit alpha-1C (P22002 whole entry): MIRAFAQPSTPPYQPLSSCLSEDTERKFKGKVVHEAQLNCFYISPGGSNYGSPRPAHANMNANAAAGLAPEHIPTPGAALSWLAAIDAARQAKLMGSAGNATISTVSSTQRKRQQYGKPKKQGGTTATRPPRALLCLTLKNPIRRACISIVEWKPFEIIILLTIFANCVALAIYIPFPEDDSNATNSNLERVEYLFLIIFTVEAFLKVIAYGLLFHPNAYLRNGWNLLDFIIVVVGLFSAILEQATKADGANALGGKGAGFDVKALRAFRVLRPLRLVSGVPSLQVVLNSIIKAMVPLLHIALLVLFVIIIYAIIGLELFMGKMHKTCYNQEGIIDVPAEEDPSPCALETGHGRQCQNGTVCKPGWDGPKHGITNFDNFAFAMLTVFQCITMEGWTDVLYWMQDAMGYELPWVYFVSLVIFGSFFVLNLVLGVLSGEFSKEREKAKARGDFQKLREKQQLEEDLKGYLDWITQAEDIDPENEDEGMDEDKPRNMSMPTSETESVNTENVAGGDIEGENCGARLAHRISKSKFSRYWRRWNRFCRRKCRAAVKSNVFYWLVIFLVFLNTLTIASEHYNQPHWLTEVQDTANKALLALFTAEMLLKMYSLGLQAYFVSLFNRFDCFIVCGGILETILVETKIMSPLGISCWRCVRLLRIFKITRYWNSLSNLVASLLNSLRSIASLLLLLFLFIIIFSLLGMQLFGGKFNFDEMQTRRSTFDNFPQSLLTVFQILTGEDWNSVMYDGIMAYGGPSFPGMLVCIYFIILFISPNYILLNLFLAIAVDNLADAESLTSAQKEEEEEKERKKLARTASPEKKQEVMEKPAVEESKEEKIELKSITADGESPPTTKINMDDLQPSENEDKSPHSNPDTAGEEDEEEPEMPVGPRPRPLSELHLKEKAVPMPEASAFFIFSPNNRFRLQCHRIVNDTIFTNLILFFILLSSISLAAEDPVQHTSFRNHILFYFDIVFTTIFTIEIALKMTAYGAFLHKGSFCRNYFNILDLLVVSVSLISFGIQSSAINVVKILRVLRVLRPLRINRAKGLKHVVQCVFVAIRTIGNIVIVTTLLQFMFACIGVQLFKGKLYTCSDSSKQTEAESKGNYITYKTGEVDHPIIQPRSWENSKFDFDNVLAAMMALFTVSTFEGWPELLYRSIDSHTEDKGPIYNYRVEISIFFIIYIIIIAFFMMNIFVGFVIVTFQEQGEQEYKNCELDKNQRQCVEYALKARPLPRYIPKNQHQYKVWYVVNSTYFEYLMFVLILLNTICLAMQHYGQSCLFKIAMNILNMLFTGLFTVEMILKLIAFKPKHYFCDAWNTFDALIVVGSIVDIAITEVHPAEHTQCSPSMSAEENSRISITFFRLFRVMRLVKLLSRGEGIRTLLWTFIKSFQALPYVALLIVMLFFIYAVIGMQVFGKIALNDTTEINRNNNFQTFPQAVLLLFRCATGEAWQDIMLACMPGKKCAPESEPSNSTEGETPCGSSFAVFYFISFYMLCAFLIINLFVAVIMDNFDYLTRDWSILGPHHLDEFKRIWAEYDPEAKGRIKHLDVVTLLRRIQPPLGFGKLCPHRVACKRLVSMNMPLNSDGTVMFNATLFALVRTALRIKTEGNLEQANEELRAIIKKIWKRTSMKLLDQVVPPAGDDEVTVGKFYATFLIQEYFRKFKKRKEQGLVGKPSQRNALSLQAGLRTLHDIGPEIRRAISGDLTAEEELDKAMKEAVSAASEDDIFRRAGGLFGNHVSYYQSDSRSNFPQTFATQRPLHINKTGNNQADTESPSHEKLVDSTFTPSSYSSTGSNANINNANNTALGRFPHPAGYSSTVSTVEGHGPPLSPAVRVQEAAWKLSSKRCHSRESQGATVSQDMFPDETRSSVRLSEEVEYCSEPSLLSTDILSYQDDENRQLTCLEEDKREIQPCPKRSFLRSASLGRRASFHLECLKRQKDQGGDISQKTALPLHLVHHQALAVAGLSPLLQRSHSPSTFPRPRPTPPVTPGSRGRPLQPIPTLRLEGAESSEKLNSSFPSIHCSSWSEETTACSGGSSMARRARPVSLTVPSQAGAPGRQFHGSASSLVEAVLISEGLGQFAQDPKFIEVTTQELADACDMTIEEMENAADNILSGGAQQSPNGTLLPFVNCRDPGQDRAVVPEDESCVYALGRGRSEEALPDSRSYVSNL

As usually defined, the pIC50 is the negative decadic logarithm of the IC50, by convention in mol/L. Turning to `O=C1CCCC2=C1C(c1ccccc1)C=C(c1ccccc1)N2` (stereo not drawn), the viability at 5 µM stood at 66.4% in series [1] and 80.3% in series [5]. For the same molecule, the Activity in series [2] is on record as 39.8%; in series [4] it was 28.2%. For the same molecule, in series [3], the negative-log IC50 (pIC50) was 4.62.
As to `CCOC(=O)C1=C(C)NC(c2ccc(Cl)cc2)=CC1c1ccc(Cl)cc1` (stereo not drawn), the viability at 5 µM in series [1] came out at 65.1%; in series [5], 69.9%. For the same molecule, the Activity in series [2] is 11.9%; in series [4] it was 24.8%. Moreover, the pIC50 in series [3] is 4.55. Further, the “inhibition (INH)” value in series [6] is “Dose-dependent effect”.
Regarding `CCOC(=O)C1=C(C)NC(c2ccccc2)=CC1c1ccccc1` (stereo not drawn), the viability at 5 µM was 67.6% in series [1] and 78.4% in series [5]. Further, the Activity in series [2] is given as 32.5%; in series [4], 34.6%. The negative-log IC50 (pIC50) in series [3] is 4.73.
Turning to `COc1ccc(C2C=C(c3ccccc3)NC(C)=C2C(=O)SC(C)(C)C)cc1` (stereo not drawn), the viability at 5 µM in series [7] came to 81.8%; in series [1], 66.7%; in series [5] it was 82.3%. In addition, the figures for the Activity in series [2], in series [8] and in series [4] were 45.7%, 38.6% and 31.3%, respectively. Further, the pIC50 in series [3] was 4.57. Moreover, the “inhibition (INH)” value in series [6] is reported as “Dose-dependent effect”.
As to `CC1=C(C(=O)SC(C)(C)C)C(c2ccc(Br)cc2)C=C(c2ccc(C)cc2)N1` (stereo not drawn), the viability at 5 µM in series [7] stood at 74.2%; in series [1] it was 67.2%; in series [5] it was 85.7%. In addition, the Activity came to 57.9% in series [2], 12.3% in series [8] and 34.5% in series [4]. Besides, the pIC50 in series [3] was 4.22. Besides, the “inhibition (INH)” value in series [6] is “Dose-dependent effect”.
Take `CCOC(=O)C1=C(CC)NC(c2ccccc2)=CC1c1ccccc1` (stereo not drawn): the viability at 5 µM came to 67.3% in series [1] and 77.4% in series [5]. Further, the figures for the Activity in series [2] and in series [4] were 32.8% and 31.4%, respectively. The negative-log IC50 (pIC50) in series [3] is 4.89.
Turning to `CCOC(=O)C1=C(C)NC(c2ccc(C)cc2)=CC1c1ccccc1[N+](=O)[O-]` (stereo not drawn), the results for the viability at 5 µM in series [1] and in series [5] were 62.9% and 69.9%, respectively. Also, the results for the Activity in series [2] and in series [4] were 11.7% and 22.1%, respectively. Besides, the pIC50 in series [3] is 4.36.
For the molecule `CC1=C(C(=O)SC(C)(C)C)C(c2ccccc2)C=C(c2ccccc2)N1` (stereo not drawn), the viability at 5 µM in series [1] was 68%; in series [5], 79.5%. Further, the Activity is given as 39.6% in series [2] and 34.1% in series [4]. Also, the negative logarithm of the IC50 (pIC50) in series [3] was 4.02. Moreover, in series [6], the “inhibition (INH)” value is recorded as “Dose-dependent effect”.
As to `CCOC(=O)C1=C(C)NC(c2ccc(Cl)cc2)=CC1c1ccccc1[N+](=O)[O-]` (stereo not drawn), the viability at 5 µM in series [1] worked out at 59.3%; in series [5] it was 60%. In addition, the negative-log IC50 (pIC50) in series [3] was 4.24. Also, the Activity in series [4] amounted to 13.7%.
With `CCOC(=O)C1=C(C)NC(c2ccccc2)=CC1c1ccc([N+](=O)[O-])cc1` (stereo not drawn), the viability at 5 µM in series [1] and in series [5] was 64.6% in each case. In addition, the pIC50 in series [3] is 4.91. Besides, the Activity in series [4] came to 23.5%.
Consider `C=CCOC(=O)C1=C(C)NC(c2ccc(Cl)cc2)=CC1c1ccccc1` (stereo not drawn), for which the results for the viability at 5 µM in series [7], in series [1] and in series [5] were 84.3%, 68.7% and 79.7%, respectively. The Activity in series [2] is 41.5%; in series [8] it was 44.1%; in series [4], 29.8%. Further, the pIC50 in series [3] is 4.73. Further, the “inhibition (INH)” value in series [6] is reported as “Dose-dependent effect”.
On to `CCOC(=O)C1=C(C)NC(c2ccco2)=CC1c1ccc(C)cc1` (stereo not drawn), for which the viability at 5 µM came to 79.9% in series [7], 68.5% in series [1] and 78% in series [5]. For the same molecule, the Activity amounted to 36.6% in series [2], 33.2% in series [8] and 32% in series [4]. In addition, the negative logarithm of the IC50 (pIC50) in series [3] is 4.26. Also, in series [6], the “inhibition (INH)” value is on record as “Dose-dependent effect”.
In the case of `CC1=C(C(=O)SC(C)(C)C)C(c2ccc(C)cc2)C=C(c2ccccc2)N1` (stereo not drawn), the viability at 5 µM in series [7] was 83.4%; in series [1], 67.4%; in series [5], 83.3%. Further, the figures for the Activity in series [2], in series [8] and in series [4] were 49.4%, 43.3% and 30.4%, respectively. In addition, in series [3], the negative-log IC50 (pIC50) is 4.25.
For `CCOC(=O)C1=C(C)NC(c2ccccc2)=CC1c1ccc(OC)cc1` (stereo not drawn), the viability at 5 µM came out at 83.5% in series [7], 69.4% in series [1] and 81.3% in series [5]. Further, the Activity in series [2] is 46.2%; in series [8], 42%; in series [4] it was 34.1%. Moreover, in series [3], the pIC50 was 4.53. Further, in series [6], the “inhibition (INH)” value is on record as “Dose-dependent effect”.
Turning to `CCOC(=O)C1=C(C)NC(c2ccc(Cl)cc2)=CC1c1ccccc1` (stereo not drawn), the viability at 5 µM in series [1] is 69.4%; in series [5], 82.7%. The Activity stood at 46.2% in series [2] and 36.6% in series [4]. Moreover, the pIC50 in series [3] was 5.03.
`CCCC1=C(C(=O)OCC)C(c2ccccc2)C=C(c2ccccc2)N1` (stereo not drawn): the viability at 5 µM in series [7] is 80.6%; in series [1], 65.4%; in series [5], 80.5%. The Activity in series [2] was 42.9%; in series [8], 34.8%; in series [4], 23.3%. Further, in series [3], the negative-log IC50 (pIC50) is 5.00.
For orientation: inhibition means how much of the control response was suppressed. In the case of `CCOC(=O)C1=C(C)NC(c2ccc(Cl)cc2)=CC1c1cccc(OC)c1` (stereo not drawn), the viability at 5 µM in series [7] stood at 76.6%; in series [1], 72.7%; in series [5] it was 81.9%. Also, the Activity in series [2] was found to be 47.8%; in series [8], 20.5%; in series [4] it was 40.1%. Moreover, the pIC50 in series [3] was 4.82. Also, in series [3], the inhibition turned out to be 48%.
Turning to `CC1=C(C(=O)SC(C)(C)C)C(c2ccc(C)cc2)C=C(c2ccc(C)cc2)N1` (stereo not drawn), the viability at 5 µM was 69.9% in series [1] and 79.9% in series [5]. The Activity in series [2] and in series [4] was 36.2% throughout. In addition, the pIC50 in series [3] is below 4.00.
On to `CC(=O)C1=C(C)NC(c2ccccc2)=CC1c1ccccc1` (stereo not drawn), for which the values for the viability at 5 µM in series [7], in series [1] and in series [5] were 76.7%, 67.4% and 87.3%, respectively. Moreover, the Activity in series [2] is on record as 61.9%; in series [8], 21.7%; in series [4] it was 32.5%. The negative-log IC50 (pIC50) in series [3] was 4.57. Moreover, the “inhibition (INH)” value in series [6] is “Dose-dependent effect”.
For the molecule `CCOC(=O)C1=C(C)NC(c2ccc(C)cc2)=CC1c1cccs1` (stereo not drawn), the results for the viability at 5 µM in series [7], in series [1] and in series [5] were 77.5%, 75.6% and 81.9%, respectively. The Activity in series [2] was 45.3%; in series [8], 25.6%; in series [4] it was 50.7%. Further, the negative logarithm of the IC50 (pIC50) in series [3] is 4.83. For the same molecule, the inhibition in series [3] stood at 36%.
